Activity calls are given as the source filed them. No cut-off for these calls is given here.
Experiments:
Plasmodium falciparum [1] = test: Resistance index, ratio of IC50 for Plasmodium falciparum W2 to IC50 for Plasmodium falciparum D6; type: functional
Procedure, shortened: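 P. falciparum clones D6 (CQ/MFQ-susceptible, Sierra I/UNC), W2 (CQ-resistant, MFQ-susceptible, Indochina I) and TM91C235 (CQ- and MFQ-resistant, South-East Asian) were tested in a modified Desjardins in vitro susceptibility screen, giving IC50 and IC90. Resistance index is IC50 of the resistant strain divided by IC50 against D6 (W2/D6, C235/D6).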

Plasmodium falciparum [2] = test: Resistance index, ratio of IC50 for Plasmodium falciparum C235 to IC50 for Plasmodium falciparum D6; type: functional
Plasmodium falciparum [3] = test: Antimalarial activity against Plasmodium falciparum D6; type: functional, organism-based
Plasmodium falciparum [4] = test: Antimalarial activity against Plasmodium falciparum W2; type: functional, organism-based
Plasmodium falciparum [5] = test: Antimalarial activity against Plasmodium falciparum C235; type: functional, organism-based
[6] = molecular target: Botulinum neurotoxin type A (Clostridium botulinum) (UniProt P0DPI0); test: (§1) Inhibition of clostridium botulinum Botulinum neurotoxin type A light chain at 20 uM
Procedure, shortened: (§2)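 Recombinant BoNT/A LC and peptide substrate were incubated in 40 mM HEPES–0.05% Tween pH 7.3 with 0.5 mg/ml BSA and 50 μM excess ZnCl2 at 37°C, with compound at 20 μM. Reactions were quenched with TFA, and substrate hydrolysis was quantified by reverse-phase HPLC peak areas. Percent inhibition was measured in duplicate.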

Vero = test: Cytotoxicity against african green monkey Vero 76 cells at 20 uM; type: cell-based; settings: chlorocebus sabaeus
[7] = Selectivity index, ratio of IC50 for […] cells to IC50 for Plasmodium falciparum D6; type: toxicity, cell-based; settings: read-out: Ratio IC50
RAW264.7 = test: Cytotoxicity against rat RAW264.7 cells by MTT assay; type: cell-based; settings: for IC50: Mus musculus, RAW264.7; for IC90: […]
Procedure, shortened: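 RAW 264.7 cells were seeded at 2.5×10^4 per well about 12 h before dosing. They were exposed to 0.29–48 μg/ml compound for 48 h at 37°C, 5% CO2. Viability was read by MTT reduction, with a DMSO control. Runs were in duplicate, and IC50 came from sigmoidal variable-slope dose-response fits.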

[8] = Selectivity index, ratio of IC50 for […] cells to IC50 for Plasmodium falciparum C235; type: toxicity, cell-based; settings: read-out: Ratio IC50
[9] = Selectivity index, ratio of IC90 for […] cells to IC90 for Plasmodium falciparum W2; type: toxicity, cell-based
[10] = Selectivity index, ratio of IC90 for […] cells to IC90 for Plasmodium falciparum D6; type: toxicity, cell-based
Liver = test: Half life in mouse liver microsomes; type: ADME, Microsome
Procedure, shortened: (§3)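 Compound at 10 μM was incubated with mouse or human liver microsomes (1 mg/mL protein) in 0.1 M sodium phosphate pH 7.4 with an NADPH-regenerating system at 37°C, started by G6PD. Samples were quenched with cold acetonitrile at 0, 10, 30 and 60 min and analysed by LC-MS/MS. Half-life = 0.693/k.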

Mus musculus = test: Toxicity against ICR mouse at 160 mg/kg, po for 3 consecutive days measured; type: organism-based; design: dose 160 mg/kg, route oral; settings: in vivo
Procedure, shortened: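 P. berghei (P-line)-infected outbred ICR mice were given compound orally in 0.5% hydroxyethylcellulose/0.1% Tween 80 daily for 3 days. Toxicity was judged from overt physical or behavioural changes, checked twice daily, plus gross necropsy of all mice.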

[11] = Selectivity index, ratio of IC90 for […] cells to IC90 for Plasmodium falciparum C235; type: toxicity, cell-based
Ebolavirus [12] = test: Antiviral activity against Zaire ebolavirus expressing enhanced GFP in Vero 76 cells after 48 hrs by standard Plaque assay; type: functional, cell-based; settings: Orthoebolavirus
Liver microsomes = test: Half life in human liver microsomes; type: ADME, Microsome; procedure, shortened: as §3
Plasmodium berghei = test: Antiplasmodial activity against Plasmodium berghei str. ANKA infected in ICR mouse assessed as protection against infection; type: functional, organism-based
Procedure, shortened: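 ICR mice were dosed orally once daily on days -1, 0 (1–3 h before inoculation) and +1, with compound in 0.5% hydroxyethylcellulose/0.1% Tween 80. On day 0 they received 1.0×10^5 P. berghei ANKA sporozoites IV, taken from Anopheles dirus salivary glands. Giemsa thick/thin tail smears were read on days 4–31. Protection meant no parasitemia within 10 days and negative smears through day 31.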

Ebolavirus [13] = test: Antiviral activity against Zaire ebolavirus expressing enhanced GFP in Vero 76 cells at 20 uM after 48 hrs by standard Plaque assay; type: functional; settings: Orthoebolavirus
[14] = Selectivity index, ratio of IC50 for […] cells to IC50 for Plasmodium falciparum W2; type: toxicity, cell-based; settings: read-out: Ratio IC50
[15] = Inhibition of beta-hematin formation assessed as drug-hematin ratio for 50% inhibition by BHIA assay; type: functional
[16] = Inhibition of beta-hematin formation; type: functional
[17] = Cytotoxicity against human NCI60 cells; type: functional
[18] = molecular target: Botulinum neurotoxin type A (Clostridium botulinum, UniProt P0DPI0); test: as §1; procedure, shortened: as §2
Chain of Botulinum neurotoxin type A (P0DPI0 2-448 limits assumed): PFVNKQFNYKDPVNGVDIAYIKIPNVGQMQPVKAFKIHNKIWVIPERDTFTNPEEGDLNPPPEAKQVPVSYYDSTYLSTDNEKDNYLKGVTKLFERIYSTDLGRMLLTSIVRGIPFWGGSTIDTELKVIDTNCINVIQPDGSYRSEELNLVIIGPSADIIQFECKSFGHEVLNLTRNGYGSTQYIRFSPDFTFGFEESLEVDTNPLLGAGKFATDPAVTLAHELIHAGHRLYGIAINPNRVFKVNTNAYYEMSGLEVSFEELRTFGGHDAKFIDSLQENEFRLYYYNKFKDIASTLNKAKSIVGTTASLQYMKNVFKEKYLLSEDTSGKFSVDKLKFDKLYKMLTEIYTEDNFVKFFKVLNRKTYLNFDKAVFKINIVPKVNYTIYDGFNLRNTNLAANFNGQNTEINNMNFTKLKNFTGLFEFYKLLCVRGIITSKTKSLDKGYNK

Chain of Botulinum neurotoxin type A (Clostridium botulinum) (P0DPI0 2-448 limits assumed): as above

## Cc1cc(NCCCN2CCCC2)c2ccc3c(ccc4c(NCCCN5CCCC5)cc(C)nc43)c2n1.Cl
Plasmodium falciparum [1]
  Ratio IC50: 0.52
Plasmodium falciparum [2]
  Ratio IC50: 2.31
Plasmodium falciparum [3]
  IC50: 14.8 nM
  IC90: 39.4 nM
Plasmodium falciparum [4]
  IC50: 7.75 nM
  IC90: 25.4 nM
Plasmodium falciparum [5]
  IC50: 34.3 nM
  IC90: 95.2 nM
[6]
  inhibition: 73.5%

## CCN(CC)CCNc1cc(C)nc2c1ccc1c2ccc2c(NCCN(CC)CC)cc(C)nc21.Cl
Vero
  Activity: < 20%
Plasmodium falciparum [1]
  Ratio IC50: 0.57
Plasmodium falciparum [2]
  Ratio IC50: 0.55
Plasmodium falciparum [3]
  IC50: 6.01 nM
  IC90: 9.01 nM
Plasmodium falciparum [4]
  IC90: 10.1 nM
[7]
  selectivity ratio: 1560
RAW264.7
  IC50: 9350 nM
  IC90: 10700 nM
Plasmodium falciparum [5]
  IC50: 3.32 nM
  IC90: 3.79 nM
[8]
  selectivity ratio: 282
[6]
  inhibition: 55.4%
[9]
  selectivity ratio: 1060
[10]
  selectivity ratio: 1190
Liver
  t1/2: > 1 h
Mus musculus
  Activity: Non-toxic
[11]
  selectivity ratio: 2830
Ebolavirus [12]
  IC50: 5000 nM
Liver microsomes
  t1/2: > 1 h
Plasmodium berghei
  Activity: inactive
Ebolavirus [13]
  inhibition at 20 µM: 97%
[14]
  selectivity ratio: 2690

## Cc1cc(NCCN2CCCCC2)c2ccc3c(ccc4c(NCCN5CCCCC5)cc(C)nc43)c2n1.Cl
Plasmodium falciparum [1]
  Ratio IC50: 0.62
Plasmodium falciparum [2]
  Ratio IC50: 1.2
Plasmodium falciparum [3]
  IC50: 8.79 nM
  IC90: 13.2 nM
Plasmodium falciparum [4]
  IC50: 5.5 nM
  IC90: 15.4 nM
Plasmodium falciparum [5]
  IC50: 10.6 nM
  IC90: 14.9 nM
[6]
  inhibition: 63.4%

## Cc1cc(NCCN2CCOCC2)c2ccc3c(ccc4c(NCCN5CCOCC5)cc(C)nc43)c2n1.Cl
[15]
  IC50: 0.473 equiv
Plasmodium falciparum [1]
  Ratio IC50: 1.03
Plasmodium falciparum [2]
  Ratio IC50: 1.66
Plasmodium falciparum [3]
  IC50: 5.93 nM
  IC90: 12.6 nM
Plasmodium falciparum [4]
  IC50: 6.12 nM
  IC90: 11.5 nM
[7]
  selectivity ratio: 1720
RAW264.7
  IC50: 10200 nM
  IC90: 29900 nM
Plasmodium falciparum [5]
  IC50: 9.84 nM
  IC90: 16.5 nM
[8]
  selectivity ratio: 1030
[6]
  inhibition: 39%
[9]
  selectivity ratio: 2600
[10]
  selectivity ratio: 2370
Liver
  t1/2: > 1 h
[11]
  selectivity ratio: 1820
Liver microsomes
  t1/2: > 1 h
Ebolavirus [13]
  inhibition at 20 µM: 53%
[16]
  inhibition: Dose-dependent effect
[17]
  inhibition (INH): 91%
[14]
  selectivity ratio: 1660

## Cc1cc(NCCCN)c2ccc3c(ccc4c(NCCCN)cc(C)nc43)c2n1.Cl
Plasmodium falciparum [1]
  Ratio IC50: 2.4
Plasmodium falciparum [2]
  Ratio IC50: 2.87
Plasmodium falciparum [3]
  IC50: 708 nM
  IC90: 1010 nM
Plasmodium falciparum [4]
  IC50: 1700 nM
  IC90: 3260 nM
Plasmodium falciparum [5]
  IC50: 2030 nM
  IC90: 3050 nM
[6]
  inhibition: 70%

## C[C@@H]1CC[C@H]2[C@@H](C)C(=O)O[C@@H]3O[C@@]4(C)CC[C@@H]1[C@]32OO4 [ARTEMISININ]
Plasmodium falciparum [3]
  IC50: 9 nM
  IC90: 12.8 nM
Plasmodium falciparum [4]
  IC50: 6.7 nM
  IC90: 11.5 nM
Plasmodium falciparum [5]
  IC50: 13 nM
  IC90: 17.4 nM

## CCN(CC)CCCNc1cc(C)nc2c1ccc1c2ccc2c(NCCCN(CC)CC)cc(C)nc21.Cl
Plasmodium falciparum [1]
  Ratio IC50: 0.29
Plasmodium falciparum [2]
  Ratio IC50: 2.22
Plasmodium falciparum [3]
  IC50: 30 nM
  IC90: 49.5 nM
Plasmodium falciparum [4]
  IC50: 8.65 nM
  IC90: 46.7 nM
Plasmodium falciparum [5]
  IC50: 66.5 nM
  IC90: 286 nM
[6]
  inhibition: 64.7%

## Cc1cc(NCCCCN)c2ccc3c(ccc4c(NCCCCN)cc(C)nc43)c2n1
[6]
  inhibition: 72.2%

## Cc1cc(NCCCN2CCCCC2)c2ccc3c(ccc4c(NCCCN5CCCCC5)cc(C)nc43)c2n1.Cl
Vero
  Activity: < 20%
Plasmodium falciparum [1]
  Ratio IC50: 0.75
Plasmodium falciparum [2]
  Ratio IC50: 2.68
Plasmodium falciparum [3]
  IC50: 9.26 nM
  IC90: 17.4 nM
Plasmodium falciparum [4]
  IC50: 6.98 nM
  IC90: 22.5 nM
Plasmodium falciparum [5]
  IC50: 24.8 nM
  IC90: 41.2 nM
[6]
  inhibition: 66.1%
Ebolavirus [12]
  IC50: 5000 nM
Ebolavirus [13]
  inhibition at 20 µM: 100%

## Cc1cc(NCCN(C)C)c2ccc3c(ccc4c(NCCN(C)C)cc(C)nc43)c2n1.Cl
Plasmodium falciparum [1]
  Ratio IC50: 0.59
Plasmodium falciparum [2]
  Ratio IC50: 0.98
Plasmodium falciparum [3]
  IC90: 20.8 nM
Plasmodium falciparum [4]
  IC50: 9.19 nM
  IC90: 31.2 nM
Plasmodium falciparum [5]
  IC50: 15.3 nM
  IC90: 26 nM
[6]
  inhibition: 57%

## Cc1cc(NCCCN2CCOCC2)c2ccc3c(ccc4c(NCCCN5CCOCC5)cc(C)nc43)c2n1.Cl
[15]
  IC50: 0.52 equiv
Vero
  Activity: < 20%
Plasmodium falciparum [1]
  Ratio IC50: 0.38
Plasmodium falciparum [2]
  Ratio IC50: 1.54
Plasmodium falciparum [3]
  IC50: 5.23 nM
  IC90: 8.47 nM
Plasmodium falciparum [4]
  IC50: 2 nM
  IC90: 6.38 nM
[7]
  selectivity ratio: 1430
RAW264.7
  IC50: 7480 nM
  IC90: 11000 nM
Plasmodium falciparum [5]
  IC50: 8.05 nM
  IC90: 17.4 nM
[8]
  selectivity ratio: 929
[6]
  inhibition: 55.6%
[9]
  selectivity ratio: 1730
[10]
  selectivity ratio: 1300
Liver
  t1/2: > 1 h
[11]
  selectivity ratio: 635
Ebolavirus [12]
  IC50: 2500 nM
Liver microsomes
  t1/2: 0.667 h
Ebolavirus [13]
  inhibition at 20 µM: 96%
[16]
  inhibition: Dose-dependent effect
[17]
  inhibition (INH): 92%
[14]
  selectivity ratio: 3740

## CCN(CC)CCCC(C)Nc1ccnc2cc(Cl)ccc12 (configuration not stated) [CHLOROQUINE]
Plasmodium falciparum [3]
  IC90: 16.1 nM
Plasmodium falciparum [4]
  IC90: 698 nM
Plasmodium falciparum [5]
  IC90: 373 nM

## Cc1cc(NCCN2CCCC2)c2ccc3c(ccc4c(NCCN5CCCC5)cc(C)nc43)c2n1.Cl
[15]
  IC50: 0.401 equiv
Plasmodium falciparum [1]
  Ratio IC50: 0.48
Plasmodium falciparum [2]
  Ratio IC50: 1.54
Plasmodium falciparum [3]
  IC50: 16.8 nM
  IC90: 32.3 nM
Plasmodium falciparum [4]
  IC50: 8.11 nM
  IC90: 28 nM
Plasmodium falciparum [5]
  IC50: 25.9 nM
  IC90: 40.3 nM
[6]
  inhibition: 60.3%
[16]
  inhibition: Dose-dependent effect

## Cc1cc(NCCN)c2ccc3c(ccc4c(NCCN)cc(C)nc43)c2n1.Cl
Plasmodium falciparum [1]
  Ratio IC50: 3.22
Plasmodium falciparum [2]
  Ratio IC50: 3.78
Plasmodium falciparum [3]
  IC50: 270 nM
  IC90: 355 nM
Plasmodium falciparum [4]
  IC50: 871 nM
  IC90: 1790 nM
Plasmodium falciparum [5]
  IC50: 1020 nM
  IC90: 1760 nM
[18]
  Ki: 8700 nM
[6]
  inhibition: 62.7%

## Cc1cc(NCCCN(C)C)c2ccc3c(ccc4c(NCCCN(C)C)cc(C)nc43)c2n1.Cl
Plasmodium falciparum [1]
  Ratio IC50: 3.41
Plasmodium falciparum [2]
  Ratio IC50: 0.53
Plasmodium falciparum [3]
  IC50: 103 nM
  IC90: 210 nM
Plasmodium falciparum [4]
  IC50: 353 nM
  IC90: 709 nM
Plasmodium falciparum [5]
  IC50: 54.8 nM
  IC90: 699 nM
[6]
  inhibition: 68.9%
